Results as given in ChEMBL document CHEMBL1140730, “Validation of diacyl glycerolacyltransferase I as a novel target for the treatment of obesity and dyslipidemia using a potent and selective small molecule inhibitor” (J Med Chem, 2008).
One block for each compound: values may come before it. The source made the active and inactive calls. No cut-off for these calls is given here.

Assays:
[1] = target: T1, Diacylglycerol O-acyltransferase 1 (Mus musculus, UniProt Q9Z2A7); experiment: Inhibition of mouse recombinant DGAT1 expressed in Sf9 cells
T1 sequence (Q9Z2A7 whole entry): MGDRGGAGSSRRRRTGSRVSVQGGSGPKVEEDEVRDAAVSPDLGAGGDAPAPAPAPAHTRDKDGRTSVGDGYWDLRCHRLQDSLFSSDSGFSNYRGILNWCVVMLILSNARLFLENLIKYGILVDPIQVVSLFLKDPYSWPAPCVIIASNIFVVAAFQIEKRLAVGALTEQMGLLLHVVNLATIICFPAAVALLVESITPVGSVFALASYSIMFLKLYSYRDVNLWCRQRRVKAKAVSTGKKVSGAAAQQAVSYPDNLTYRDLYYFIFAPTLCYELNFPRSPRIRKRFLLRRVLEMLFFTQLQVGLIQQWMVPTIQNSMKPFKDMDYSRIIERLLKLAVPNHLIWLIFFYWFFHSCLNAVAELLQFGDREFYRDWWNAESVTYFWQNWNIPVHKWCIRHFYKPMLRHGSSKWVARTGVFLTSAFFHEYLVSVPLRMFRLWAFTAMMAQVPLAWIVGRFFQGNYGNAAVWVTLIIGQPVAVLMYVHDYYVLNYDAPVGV

[2] = target: T2, Diacylglycerol O-acyltransferase 1 (Homo sapiens, UniProt O75907); experiment: Inhibition of human recombinant DGAT1 expressed in Sf9 cells
T2 sequence (O75907 whole entry): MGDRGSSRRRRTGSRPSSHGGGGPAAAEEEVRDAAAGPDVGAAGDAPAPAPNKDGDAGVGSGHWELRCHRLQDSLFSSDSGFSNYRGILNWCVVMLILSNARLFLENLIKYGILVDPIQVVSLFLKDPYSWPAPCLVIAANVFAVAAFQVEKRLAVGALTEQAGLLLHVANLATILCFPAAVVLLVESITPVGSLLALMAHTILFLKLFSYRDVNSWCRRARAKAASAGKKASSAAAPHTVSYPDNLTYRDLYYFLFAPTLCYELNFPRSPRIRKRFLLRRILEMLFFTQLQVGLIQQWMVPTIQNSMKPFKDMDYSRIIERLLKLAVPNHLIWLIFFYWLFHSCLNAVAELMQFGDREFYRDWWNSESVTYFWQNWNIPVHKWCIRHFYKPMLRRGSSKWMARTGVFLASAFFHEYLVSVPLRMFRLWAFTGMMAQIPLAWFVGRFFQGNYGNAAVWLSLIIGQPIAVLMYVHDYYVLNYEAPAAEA

[3] = target: T3, Diacylglycerol O-acyltransferase 2 (Mus musculus) (UniProt Q9DCV3); experiment: Inhibition of mouse DGAT2
T3 sequence (whole entry): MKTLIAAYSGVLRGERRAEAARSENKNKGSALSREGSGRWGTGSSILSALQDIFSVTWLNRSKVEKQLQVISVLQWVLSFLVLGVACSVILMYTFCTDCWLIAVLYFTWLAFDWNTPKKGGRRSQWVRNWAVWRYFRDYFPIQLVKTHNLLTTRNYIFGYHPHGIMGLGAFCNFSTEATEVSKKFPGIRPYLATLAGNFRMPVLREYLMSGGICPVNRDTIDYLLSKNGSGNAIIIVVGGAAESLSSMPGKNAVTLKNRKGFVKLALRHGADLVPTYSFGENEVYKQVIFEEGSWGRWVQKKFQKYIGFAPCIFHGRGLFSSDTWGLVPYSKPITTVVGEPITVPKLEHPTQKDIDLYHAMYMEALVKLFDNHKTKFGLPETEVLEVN

[4] = target: T4, Sterol O-acyltransferase 1 (Homo sapiens) (UniProt P35610); experiment: Inhibition of human ACAT1
T4 sequence (whole entry): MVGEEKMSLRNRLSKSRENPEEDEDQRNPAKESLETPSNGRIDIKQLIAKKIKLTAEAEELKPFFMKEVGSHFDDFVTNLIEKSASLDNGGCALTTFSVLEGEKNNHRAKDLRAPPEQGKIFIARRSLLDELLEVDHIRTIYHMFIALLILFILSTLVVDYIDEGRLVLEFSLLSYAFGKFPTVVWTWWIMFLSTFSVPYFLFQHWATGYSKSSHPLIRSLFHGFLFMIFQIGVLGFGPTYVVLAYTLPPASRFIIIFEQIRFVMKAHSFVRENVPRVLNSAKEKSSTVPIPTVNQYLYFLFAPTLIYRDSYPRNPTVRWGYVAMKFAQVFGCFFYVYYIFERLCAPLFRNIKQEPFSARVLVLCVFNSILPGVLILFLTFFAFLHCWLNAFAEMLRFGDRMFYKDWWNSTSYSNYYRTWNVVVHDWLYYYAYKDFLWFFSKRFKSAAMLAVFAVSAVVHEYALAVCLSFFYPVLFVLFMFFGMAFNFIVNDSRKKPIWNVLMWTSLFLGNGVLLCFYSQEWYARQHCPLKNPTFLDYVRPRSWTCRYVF

[5] = target: T5, Sterol O-acyltransferase 2 (Homo sapiens) (UniProt O75908); experiment: Inhibition of human ACAT2
T5 sequence (whole entry): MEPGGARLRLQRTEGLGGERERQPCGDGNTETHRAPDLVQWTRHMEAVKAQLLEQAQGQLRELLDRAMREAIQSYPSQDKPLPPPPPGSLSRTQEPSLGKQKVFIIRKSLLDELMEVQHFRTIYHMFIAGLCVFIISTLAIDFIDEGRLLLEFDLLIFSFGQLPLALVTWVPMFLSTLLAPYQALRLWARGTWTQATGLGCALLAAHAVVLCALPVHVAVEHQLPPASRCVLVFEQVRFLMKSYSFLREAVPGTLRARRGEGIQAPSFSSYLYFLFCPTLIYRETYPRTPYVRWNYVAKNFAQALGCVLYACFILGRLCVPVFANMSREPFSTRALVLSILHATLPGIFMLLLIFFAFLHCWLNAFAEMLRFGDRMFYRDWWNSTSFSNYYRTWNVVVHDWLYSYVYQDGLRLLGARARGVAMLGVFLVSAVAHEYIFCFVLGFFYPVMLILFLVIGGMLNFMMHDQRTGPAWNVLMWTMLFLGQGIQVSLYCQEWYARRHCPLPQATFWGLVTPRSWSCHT

[6] = Plasma clearance in rat at 5 mg/kg, iv; type: ADME, organism-based; parameters: dose 5 mg/kg, route intravenous
Method in brief: (§1)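 Single-dose pharmacokinetics given iv or orally to mouse (10 mg/kg), rat (5 mg/kg) and dog (2.5 mg/kg). Half-life, Cmax, AUC, plasma clearance, volume of distribution and oral bioavailability were derived from plasma levels. Values are means, n = 3 unless stated otherwise.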

[7] = AUC in rat at 5 mg/kg, iv; type: ADME, organism-based; parameters: dose 5 mg/kg, route intravenous; conditions: plasma; method in brief: as §1
[8] = Volume of distribution at terminal phase in rat at 5 mg/kg, iv; type: ADME, organism-based; parameters: dose 5 mg/kg, route intravenous; conditions: in vivo, read-out: Vbeta; method in brief: as §1
[9] = Half life in DIO mouse at 10 mg/kg, po; type: ADME, organism-based; parameters: dose 10 mg/kg, route oral; conditions: in vivo; method in brief: as §1
[10] = Cmax in DIO mouse at 10 mg/kg, po; type: ADME, organism-based; parameters: dose 10 mg/kg, route oral; conditions: in vivo; method in brief: as §1
[11] = AUC in DIO mouse at 10 mg/kg, po; type: ADME, organism-based; parameters: dose 10 mg/kg, route oral; conditions: plasma; method in brief: as §1
[12] = Half life in rat at 5 mg/kg, iv; type: ADME, organism-based; parameters: dose 5 mg/kg, route intravenous; conditions: in vivo; method in brief: as §1
[13] = Half life in rat at 5 mg/kg, po; type: ADME, organism-based; parameters: dose 5 mg/kg, route oral; conditions: in vivo; method in brief: as §1
[14] = Cmax in rat at 5 mg/kg, po; type: ADME, organism-based; parameters: dose 5 mg/kg, route oral; conditions: in vivo; method in brief: as §1
[15] = AUC in rat at 5 mg/kg, po; type: ADME, organism-based; parameters: dose 5 mg/kg, route oral; conditions: plasma; method in brief: as §1
[16] = Oral bioavailability in rat at 5 mg/kg; type: ADME, organism-based; conditions: in vivo; method in brief: as §1
[17] = Half life in dog at 2.5 mg/kg, iv; type: ADME, organism-based, Canis lupus familiaris; parameters: dose 2.5 mg/kg, route intravenous; conditions: in vivo; method in brief: as §1
[18] = Volume of distribution at terminal phase in dog at 2.5 mg/kg, iv; type: ADME, organism-based, Canis lupus familiaris; parameters: dose 2.5 mg/kg, route intravenous; conditions: in vivo, read-out: Vbeta; method in brief: as §1
[19] = AUC in dog at 2.5 mg/kg, iv; type: ADME, organism-based, Canis lupus familiaris; parameters: dose 2.5 mg/kg, route intravenous; conditions: plasma; method in brief: as §1
[20] = Plasma clearance in dog at 2.5 mg/kg, iv; type: ADME, organism-based, Canis lupus familiaris; parameters: dose 2.5 mg/kg, route intravenous; method in brief: as §1
[21] = Half life in dog at 2.5 mg/kg, po; type: ADME, organism-based, Canis lupus familiaris; parameters: dose 2.5 mg/kg, route oral; conditions: in vivo; method in brief: as §1
[22] = Cmax in dog at 2.5 mg/kg, po; type: ADME, organism-based, Canis lupus familiaris; parameters: dose 2.5 mg/kg, route oral; conditions: in vivo; method in brief: as §1
[23] = AUC in dog at 2.5 mg/kg, po; type: ADME, organism-based, Canis lupus familiaris; parameters: dose 2.5 mg/kg, route oral; conditions: plasma; method in brief: as §1
[24] = Oral bioavailability in dog at 2.5 mg/kg; type: ADME, organism-based, Canis lupus familiaris; conditions: in vivo; method in brief: as §1
[25] = tested on: Mus musculus; experiment: Decrease in body weight in DIO C57BL/6J mouse at 3 mg/kg, po bid after 7 days; type: functional, organism-based; parameters: dose 3 mg/kg
Method in brief: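 DIO mice kept on high-fat diet ad libitum were dosed orally for four weeks, either 3 mg/kg bid in 1% Tween-80/water or a reference at 10 mg/kg qd, alongside a vehicle group. Body weight was measured on days 1, 5, 7, 14 and 27 and expressed as change in grams from day zero. Mean ± SEM, n = 9, compared with vehicle.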

[26] = tested on: Mus musculus; experiment: Decrease in liver triglyceride level in DIO C57BL/6J mouse at 3 mg/kg, po after 28 days; type: functional
Method in brief: (§2)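 DIO mice on high-fat diet were dosed orally for four weeks at 3 mg/kg bid in 1% Tween-80/water, or a reference at 10 mg/kg qd. Liver triglycerides were determined on day 28 only. Mean ± SEM, n = 9, compared with vehicle.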

[27] = tested on: Mus musculus; experiment: Increase in liver triglyceride level in DIO C57BL/6J mouse at 3 mg/kg, po after 28 days; type: ADME, organism-based; parameters: dose 3 mg/kg, route oral; conditions: in vivo, 672 h; method in brief: as §2
[28] = Cmax in C57BL/6J mouse at 3 mg/kg, po after 1 hr; type: ADME, organism-based; parameters: dose 3 mg/kg, route oral; conditions: in vivo
Method in brief: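 On day 28 of oral dosing at 3 mg/kg bid in DIO mice, plasma drug concentration was measured at 1 h (n = 3) and 17 h (n = 9) after the final dose. Mean ± SEM.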

[29] = tested on: Mus musculus; experiment: Reduction of chylomicron-derived serum triglyceride level in acute lipid challenged DIO C57BL/6J mouse at 0.3 mg/kg, po; type: functional; parameters: scale not given: the % may be the effect or the level left
Method in brief: (§3)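 DIO mice were dosed orally at 0.3, 3 or 30 mg/kg: bid on days 1–2, fasted overnight, then dosed once on day 3. One hour after the final dose a corn oil bolus was given by gavage, and plasma triglycerides were measured 1 h later. Percent inhibition for the 0.3 and 3 mg/kg doses is relative to the 30 mg/kg dose. Mean ± SEM, n = 9.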

[30] = tested on: Mus musculus; experiment: Reduction of chylomicron-derived serum triglyceride level in acute lipid challenged DIO C57BL/6J mouse at 3 mg/kg, po; type: functional; parameters: scale not given: the % may be the effect or the level left; method in brief: as §3
[31] = tested on: Mus musculus; experiment: Reduction of chylomicron-derived serum triglyceride level in acute lipid challenged DIO C57BL/6J mouse at 30 mg/kg, po; type: functional; parameters: scale not given: the % may be the effect or the level left; method in brief: as §3
[32] = tested on: Mus musculus; experiment: Decrease in body weight in DIO C57BL/6J mouse at 3 mg/kg, po bid after 14 days

IC50 [1]: 14 nM
SMILES: O=C(Nc1ccc(-c2ccc(C(=O)[C@@H]3CCC[C@H]3C(=O)O)cc2)cc1)Nc1ccc(C(F)(F)F)cc1

IC50 [2]: 96 nM
SMILES: O=C(Nc1ccccc1)Nc1ccc(-c2ccc(C(=O)[C@H]3CCC[C@@H]3C(=O)O)cc2)cc1

IC50 [2]: 7 nM
IC50 [1]: 24 nM
Activity [3]: inactive
Activity [4]: inactive
Activity [5]: inactive
clearance [6]: 0.667 mL/min/kg
AUC [7]: 145000 ng·h/mL
Vd [8]: 0.21 L/kg
half-life [9]: 6.5 h
Cmax [10]: 3510 ng/mL
AUC [11]: 15200 ng·h/mL
half-life [12]: 3.9 h
half-life [13]: 2.7 h
Cmax [14]: 8530 ng/mL
AUC [15]: 80200 ng·h/mL
bioavailability [16]: 55.2%
half-life [17]: 3.3 h
Vd [18]: 1.21 L/kg
AUC [19]: 11100 ng·h/mL
clearance [20]: 3.83 mL/min/kg
half-life [21]: 3.6 h
Cmax [22]: 2470 ng/mL
AUC [23]: 5500 ng·h/mL
bioavailability [24]: 49.2%
Activity [27]: 88 mg/dL
Cmax [28]: 910 ng/mL
SMILES: O=C(Nc1ccccc1)Nc1ccc(-c2ccc(C(=O)[C@@H]3CCC[C@H]3C(=O)O)cc2)cc1
Activity [25]: Active
Activity [26]: 53.5 mg/dL
Activity [29]: 73%
Activity [30]: 93%
Activity [31]: 100%
Activity [32]: Active

IC50 [1]: 207 nM
SMILES: O=C(O)[C@@H]1CCC[C@H]1C(=O)c1ccc(-c2ccc(Nc3nc4ccc(OC(F)(F)F)cc4s3)c(F)c2)cc1

IC50 [1]: 63 nM
SMILES: O=C(Nc1ccc(-c2ccc(C(=O)[C@@H]3CCC[C@H]3C(=O)O)cc2)cc1)Nc1ccc2c(c1)OCO2

IC50 [1]: 603 nM
SMILES: N#Cc1ccc(NC(=O)Nc2ccc(-c3ccc(C(=O)[C@@H]4CCC[C@H]4C(=O)O)cc3)cc2)cc1
